Laboratory results published in ChEMBL document CHEMBL1124492, “Folate analogues. 32. Synthesis and biological evaluation of 2-desamino-2-methyl-N10-propargyl-5,8-dideazafolic acid and related compounds” (J Med Chem, 1989).
Blank lines part the entries; values can stand above or below the compound they belong to.

Tests used:
[1] = Inhibition of growth of H35FF cells; format: functional, cell-based
Procedure, shortened: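 The H35FF line was derived from H35 cells by growth in 25 μM (6RS)-5-formyltetrahydrofolate, held constant, with FdUR raised from 0.3 nM in 3-fold steps to 100 nM. This selection amplifies thymidylate synthase to about 70 times the H35N level.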

[2] = test system: H35R0.3; assay: Inhibition of growth of H35R cells; format: functional, cell-based, Homo sapiens; conditions: Rattus norvegicus
[3] = Inhibition of growth of H35N cells; format: functional, cell-based
[4] = target: T1, Thymidylate synthase (Homo sapiens, UniProt P04818); assay: Inhibition of purified human thymidylate synthase from a SV40-transformed human fibroblast cell line cloned in Escherichia coli
T1 sequence (P04818 whole entry): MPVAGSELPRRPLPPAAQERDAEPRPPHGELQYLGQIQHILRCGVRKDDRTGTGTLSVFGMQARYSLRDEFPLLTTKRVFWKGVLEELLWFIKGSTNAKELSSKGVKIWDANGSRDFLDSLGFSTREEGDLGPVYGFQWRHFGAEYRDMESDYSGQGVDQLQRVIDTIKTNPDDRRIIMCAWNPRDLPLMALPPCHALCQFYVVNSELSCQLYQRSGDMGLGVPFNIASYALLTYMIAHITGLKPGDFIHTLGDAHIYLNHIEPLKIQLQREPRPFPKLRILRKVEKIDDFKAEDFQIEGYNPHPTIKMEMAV

[5] = Inhibition of growth of colon adenocarcinoma SW 480 cells; format: functional, cell-based; conditions: Homo sapiens, SW480
[6] = test system: H35R0.3; assay: Inhibition of (6RS)-5-formyltetrahydrofolate (2 uM) transport in H35 hepatoma cell culture and % uptake was determined in presence of inhibitor DMPDDF (50 uM); format: functional, cell-based
Procedure, shortened: (§1)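 H35 hepatoma cells were grown to confluence, washed twice with Hanks BSS and incubated at 37 °C. [3H]-(6RS)-5-formyltetrahydrofolate (2 μM, 3.8×10^5 dpm/nmol) was added with or without inhibitor, and uptake was sampled at 10 min, within its linear range. Uptake is expressed as percent of the no-inhibitor control, as the mean of duplicate samples.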

[7] = test system: H35R0.3; assay: Inhibition of methotrexate (5 uM) transport in H35 hepatoma cell culture and % uptake was reported in presence of inhibitor PDDF (50 uM); format: functional, cell-based
Procedure, shortened: (§2)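 Confluent H35 hepatoma monolayers were washed twice with Hanks BSS and held at 37 °C. [3H]methotrexate (5 μM, 5.5×10^5 dpm/nmol) was added with or without inhibitor, and uptake was taken at 4 min, within its linear range. Results are percent of the uninhibited control uptake, averaged from duplicate samples.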

[8] = target: T2, Trifunctional purine biosynthetic protein adenosine-3 (Homo sapiens, UniProt P22102); assay: Inhibition of GAR formyltransferase from extract of Manca human lymphoma cells; format: cell-based
T2 sequence (P22102 whole entry): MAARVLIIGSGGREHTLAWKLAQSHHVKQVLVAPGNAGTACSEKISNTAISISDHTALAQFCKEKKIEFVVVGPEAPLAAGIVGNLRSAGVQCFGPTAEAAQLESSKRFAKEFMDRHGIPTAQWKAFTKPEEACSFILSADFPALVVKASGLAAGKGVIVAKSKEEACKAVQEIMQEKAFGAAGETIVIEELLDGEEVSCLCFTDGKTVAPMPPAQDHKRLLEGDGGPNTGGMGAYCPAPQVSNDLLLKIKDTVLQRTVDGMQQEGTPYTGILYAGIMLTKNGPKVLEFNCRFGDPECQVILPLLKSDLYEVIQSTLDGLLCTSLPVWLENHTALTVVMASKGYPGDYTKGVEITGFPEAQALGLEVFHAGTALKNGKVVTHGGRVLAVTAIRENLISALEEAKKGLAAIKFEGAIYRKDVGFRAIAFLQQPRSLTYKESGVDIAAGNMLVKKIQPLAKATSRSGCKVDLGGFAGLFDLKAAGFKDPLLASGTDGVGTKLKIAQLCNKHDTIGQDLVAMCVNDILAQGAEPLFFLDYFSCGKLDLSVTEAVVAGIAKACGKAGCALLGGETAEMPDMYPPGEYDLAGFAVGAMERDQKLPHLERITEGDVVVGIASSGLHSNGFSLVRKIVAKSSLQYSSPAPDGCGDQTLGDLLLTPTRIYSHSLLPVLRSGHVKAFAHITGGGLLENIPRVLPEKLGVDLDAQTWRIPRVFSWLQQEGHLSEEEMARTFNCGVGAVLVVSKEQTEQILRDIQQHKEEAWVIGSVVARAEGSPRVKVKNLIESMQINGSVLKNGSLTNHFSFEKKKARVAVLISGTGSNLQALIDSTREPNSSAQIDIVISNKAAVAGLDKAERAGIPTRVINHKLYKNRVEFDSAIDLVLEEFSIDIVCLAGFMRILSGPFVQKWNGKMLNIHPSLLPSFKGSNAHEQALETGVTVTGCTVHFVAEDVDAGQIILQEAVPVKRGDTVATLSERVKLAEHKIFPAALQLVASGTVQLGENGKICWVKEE

[9] = test system: H35R0.3; assay: Inhibition of methotrexate (5 uM) transport in H35 hepatoma cell culture and % uptake was reported in presence of inhibitor DMPDDF (50 uM); format: functional, cell-based; procedure, shortened: as §2
[10] = test system: H35R0.3; assay: Inhibition of (6RS)-5-formyltetrahydrofolate (2 uM) transport in H35 hepatoma cell culture and % uptake was determined in presence of inhibitor folic acid (50 uM); format: functional, cell-based; procedure, shortened: as §1
[11] = test system: Lacticaseibacillus casei; assay: Inhibition of growth of Lactobacillus casei; format: functional, organism-based
[12] = test system: H35R0.3; assay: Inhibition of methotrexate (5 uM) transport in H35 hepatoma cell culture and % uptake was reported in presence of inhibitor (6RS)-5-formyltetrahydrofolate (50 uM); format: functional, cell-based; procedure, shortened: as §2
[13] = test system: Lymphoma cell line; assay: Inhibition of growth of tumor cells, manca human lymphoma cells; format: functional, cell-based
[14] = test system: H35R0.3; assay: Inhibition of methotrexate (5 uM) transport in H35 hepatoma cell culture and % uptake was reported in presence of inhibitor methotrexate (50 uM); format: functional, cell-based; procedure, shortened: as §2
[15] = test system: H35R0.3; assay: Inhibition of (6RS)-5-formyltetrahydrofolate (2 uM) transport in H35 hepatoma cell culture and % uptake was determined in presence of inhibitor methotrexate (50 uM); format: functional, cell-based; procedure, shortened: as §1
[16] = test system: H35R0.3; assay: Inhibition of (6RS)-5-formyltetrahydrofolate (2 uM) transport in H35 hepatoma cell culture and % uptake was determined in presence of inhibitor aminopterin (50 uM); format: functional, cell-based; procedure, shortened: as §1
[17] = target: Dihydrofolate reductase (Lactobacillus casei, UniProt P00381); assay: Inhibition of dihydrofolate reductase in Lactobacillus casei; design: species or system Lacticaseibacillus casei
Sequence of Dihydrofolate reductase (Lactobacillus casei, UniProt P00381) (P00381 whole entry): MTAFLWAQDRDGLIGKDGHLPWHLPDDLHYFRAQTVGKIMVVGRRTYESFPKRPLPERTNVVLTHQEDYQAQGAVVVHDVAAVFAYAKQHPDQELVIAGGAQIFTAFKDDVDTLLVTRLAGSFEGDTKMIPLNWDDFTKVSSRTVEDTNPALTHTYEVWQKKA

[18] = test system: H35R0.3; assay: Inhibition of methotrexate (5 uM) transport in H35 hepatoma cell culture; format: functional, cell-based; procedure, shortened: as §2
[19] = test system: H35R0.3; assay: Inhibition of (6RS)-5-formyltetrahydrofolate (2 uM) transport in H35 hepatoma cell cultured and % uptake was determined in presence of inhibitor (6RS)-5-formyltetrahydrofolate (50 uM); format: functional, cell-based; procedure, shortened: as §1
[20] = target: T3, Thymidylate synthase (Lactobacillus casei, UniProt P00469); assay: Inhibition of thymidylate synthase in Lactobacillus casei; design: species or system Lacticaseibacillus casei
T3 sequence (P00469 whole entry): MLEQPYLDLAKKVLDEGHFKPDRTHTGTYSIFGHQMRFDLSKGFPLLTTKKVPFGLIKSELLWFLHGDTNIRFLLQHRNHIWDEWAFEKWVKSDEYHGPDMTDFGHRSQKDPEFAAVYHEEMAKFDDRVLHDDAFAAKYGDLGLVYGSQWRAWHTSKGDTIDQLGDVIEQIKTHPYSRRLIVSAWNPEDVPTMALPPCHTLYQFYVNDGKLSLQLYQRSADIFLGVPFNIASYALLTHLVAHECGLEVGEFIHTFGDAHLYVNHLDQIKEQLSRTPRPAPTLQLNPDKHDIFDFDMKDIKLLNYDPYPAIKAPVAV

[21] = test system: H35R0.3; assay: Inhibition of (6RS)-5-formyltetrahydrofolate (2 uM) transport in H35 hepatoma cell culture and % uptake was determined in presence of inhibitor PDDF (50 uM); format: functional, cell-based; procedure, shortened: as §1
[22] = target: T4, Dihydrofolate reductase (Homo sapiens, UniProt P00374); assay: Inhibition of pure human dihydrofolate reductase (DHFR) from lymphoblastoid cells
T4 sequence (P00374 whole entry): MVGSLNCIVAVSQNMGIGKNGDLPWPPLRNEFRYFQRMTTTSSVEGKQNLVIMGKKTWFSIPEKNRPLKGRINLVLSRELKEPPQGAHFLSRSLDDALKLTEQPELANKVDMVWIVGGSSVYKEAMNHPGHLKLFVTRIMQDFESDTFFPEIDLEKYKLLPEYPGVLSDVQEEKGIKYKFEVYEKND

[23] = test system: H35R0.3; assay: Inhibition of (6RS)-5-formyltetrahydrofolate (2 uM) transport in H35 hepatoma cell culture; format: functional, cell-based; procedure, shortened: as §1
[24] = test system: H35R0.3; assay: Inhibition of methotrexate (5 uM) transport in H35 hepatoma cell culture and % uptake was reported in presence of inhibitor folic acid (50 uM); format: functional, cell-based; procedure, shortened: as §2
[25] = target: Bifunctional purine biosynthesis protein ATIC (Homo sapiens, UniProt P31939); assay: Inhibition of AICAR formyltransferase from extract of Manca human lymphoma cells; format: cell-based
Sequence of Bifunctional purine biosynthesis protein ATIC (P31939 whole entry): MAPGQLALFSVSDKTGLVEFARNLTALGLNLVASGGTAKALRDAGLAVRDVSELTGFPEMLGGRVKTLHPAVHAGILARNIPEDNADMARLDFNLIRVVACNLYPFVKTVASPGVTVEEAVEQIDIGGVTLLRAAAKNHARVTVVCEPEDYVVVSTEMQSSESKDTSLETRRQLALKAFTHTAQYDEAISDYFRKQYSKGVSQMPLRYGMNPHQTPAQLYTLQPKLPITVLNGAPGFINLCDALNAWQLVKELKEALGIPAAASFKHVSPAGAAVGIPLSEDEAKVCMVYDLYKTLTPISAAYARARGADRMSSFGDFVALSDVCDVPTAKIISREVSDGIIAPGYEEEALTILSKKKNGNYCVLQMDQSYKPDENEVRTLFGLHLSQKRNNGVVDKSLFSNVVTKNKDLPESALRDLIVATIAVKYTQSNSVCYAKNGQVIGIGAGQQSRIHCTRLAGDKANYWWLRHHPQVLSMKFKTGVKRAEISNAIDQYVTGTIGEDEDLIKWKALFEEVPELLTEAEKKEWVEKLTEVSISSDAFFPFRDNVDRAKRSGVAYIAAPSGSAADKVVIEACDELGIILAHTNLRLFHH

[26] = test system: H35R0.3; assay: Inhibition of methotrexate (5 uM) transport in H35 hepatoma cell culture and % uptake was reported in presence of inhibitor aminopterin (50 uM); format: functional, cell-based; procedure, shortened: as §2
[27] = test system: Enterococcus faecium; assay: Inhibition of growth of Staphylococcus faecium; format: functional, organism-based
[28] = target: T1, Thymidylate synthase; assay: Inhibition of pure human thymidylate synthase from extract of Manca human lymphoma cells; format: cell-based

Structure (SMILES): CN(Cc1cnc2nc(N)nc(N)c2n1)c1ccc(C(=O)N[C@@H](CCC(=O)O)C(=O)O)cc1 [METHOTREXATE]
IC50 [1]: 10 nM
IC50 [2]: 906 nM
IC50 [3]: 10 nM

IC50 [4]: 11300 nM
Structure (SMILES): C#CCN(Cc1ccc2nc(C)n(C)c(=O)c2c1)c1ccc(C(=O)NC(CCC(=O)O)C(=O)O)cc1 (centres undefined)
IC50 [5]: > 100000 nM

IC50 [8]: > 17000 nM
IC50 [13]: 13 nM
IC50 [17]: 35000 nM
IC50 [20]: 100 nM
IC50 [22]: > 30000 nM
IC50 [4]: 9.8 nM
IC50 [25]: > 60000 nM
IC50 [28]: 60 nM
Structure (SMILES): C#CCN(Cc1ccc2nc(C)nc(O)c2c1)c1ccc(C(=O)NC(CCC(=O)O)C(=O)O)cc1 (centres undefined)
Uptake [6]: 8.5%
Uptake [7]: 100%
Uptake [9]: 25%
Uptake [10]: 83%
IC50 [11]: 22 nM
Uptake [12]: 25%
Uptake [14]: 25%
Uptake [15]: 22%
Uptake [16]: 11%
IC50 [1]: 7280 nM
Uptake [18]: 100%
IC50 [2]: 2240 nM
Uptake [19]: 22%
Uptake [21]: 90%
Uptake [23]: 100%
IC50 [3]: 55 nM
Uptake [24]: 85%
Uptake [26]: 25%
IC50 [5]: 50 nM
IC50 [27]: 6 nM

Structure (SMILES): C#CCN(Cc1ccc2nc(C(F)(F)F)nc(O)c2c1)c1ccc(C(=O)NC(CCC(=O)O)C(=O)O)cc1 (centres undefined)
IC50 [5]: > 100000 nM

IC50 [13]: 560 nM
Structure (SMILES): C#CCN(Cc1ccc2[nH]c(N)nc(=O)c2c1)c1ccc(C(=O)NC(CCC(=O)O)C(=O)O)cc1 (centres undefined)
IC50 [11]: 0.4 nM
IC50 [2]: 2000 nM
IC50 [3]: 3600 nM
IC50 [27]: 0.13 nM
